Results taken from article PMC8906099 (Current Research in Parasitology & Vector-borne Diseases, 2021).
Converted amounts (≈) assume the structure as drawn. Read-outs that look alike come from different tables or passages of the source.

Columns and labels:
[1] = system: several Streptococcus species; details: ref Vieira et al., 2018; cited from earlier work
[2] = Cytotoxicity in infected C2C12 cells after 72 h; assay type: cell-based, murine; details: mouse
Procedure, shortened: (§1)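 C2C12 cells were infected with trypomastigotes (1:15) together with test compound (0.19–100 μM, 0.1% DMSO) for 72 h at 37 °C, 5% CO2. Host nuclei were counted by DAPI high-content imaging. Viability was the cell count relative to the DMSO-control mean. CC50 came from sigmoid fits. SI = CC50/IC50 against intracellular amastigotes of the same strain at 72 h.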

[3] = system: infected C2C12 cells; assay: Cytotoxicity in infected C2C12 cells after 72 h; assay type: cell-based, murine; details: 72 h
Procedure, shortened: as §1

[4] = system: trypomastigotes of T. cruzi (Sylvio X10/4 strain); assay: Trypanocidal activity against trypomastigotes; assay type: cell-based; details: Trypanosoma cruzi, 72 h, read-out: IC50 ± SD, trypomastigotes
Procedure, shortened: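 Sylvio X10/4 trypomastigotes were taken from amastigote culture supernatant and seeded at 1 × 10^6 per well. Test compound was added at 0.19–100 μM (0.1% DMSO), with benznidazole (0.019–10 μM) and DMSO controls. Incubation was 72 h at 37 °C, 5% CO2. Viability was read with resazurin (40 μM in PBS), fluorescence 530/630 nm. IC50 came from sigmoid dose–response fits.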

[5] = system: non-infected LLC-MK2 cells; assay: Cytotoxicity in non-infected cells; assay type: cell-based, monkey; details: non-infected LLC-MK2 CC50 / IC50 amastigotes CA-I/72 strain, 72 h
Procedure, shortened: (§2)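 LLC-MK2 monkey kidney cells, grown in RPMI with 10% FBS at 37 °C and 5% CO2, were plated and after 24 h exposed to test compound (0.19–100 μM, 2-fold dilutions, 0.1% DMSO) for 72 h at 37 °C. Controls were untreated cells, 0.4% DMSO and 15% Triton. After a PBS wash, MTT (2 mg/ml) was added for 4 h, and absorbance read at 450/620 nm. SI is CC50 divided by the 72 h CA-I/72 intracellular amastigote IC50.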

[6] = Cytotoxicity in non-infected cells; assay type: cell-based, monkey; details: monkey, non-infected LLC-MK2 cells
Procedure, shortened: as §2

[7] = system: amastigotes of T. cruzi Sylvio X10/7 strain; assay: Trypanocidal activity against intracellular amastigotes in C2C12 cells; assay type: cell-based, Trypanosoma cruzi
Procedure, shortened: (§3)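 Trypomastigotes from C2C12 co-culture (DMEM, 10% FBS, 25 mM HEPES, pH 7.2) were seeded with C2C12 cells at a 1:15 infection rate. Test compound (0.19–100 μM, 2-fold, 0.1% DMSO) was added at the start. After 72 h at 37 °C, 5% CO2, cells were stained with DAPI 2 h and imaged confocally. Amastigote and host nuclei were told apart by size. IC50 came from sigmoid fits of the infection ratio normalised to controls. Mean ± SD, three experiments in triplicate.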

[8] = system: non-infected C2C12 cells; assay: Cytotoxicity in non-infected cells; assay type: cell-based, murine; details: non-infected C2C12 CC50 / IC50 amastigotes CA-I/72 strain, 72 h
Procedure, shortened: (§4)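 Non-infected C2C12 cells (5 × 10^4 per well) were plated for 24 h. Test compound (0.19–100 μM, 2-fold, 0.1% DMSO) was then added for 72 h at 37 °C. Controls were untreated, DMSO 0.4% and Triton 15%. After a PBS wash, MTT (2 mg/ml) was added for 4 h, and absorbance was read at 450 nm (reference 620 nm). CC50 came from sigmoid fits. SI = CC50/IC50 against CA-I/72 amastigotes at 72 h.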

[9] = Cytotoxicity in non-infected cells; assay type: cell-based, murine; details: mouse, non-infected C2C12 cells
Procedure, shortened: as §4

[10] = system: amastigotes of T. cruzi Sylvio X10/4 strain; assay: Trypanocidal activity against intracellular amastigotes in C2C12 cells; assay type: cell-based; details: Trypanosoma cruzi, C2C12, 72 h, read-out: IC50 ± SD, amastigotes
Procedure, shortened: as §3

[11] = system: intracellular amastigotes of T. cruzi CA-I/72 strain; assay: Time-course study against intracellular amastigotes; assay type: cell-based; details: Trypanosoma cruzi
Procedure, shortened: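 CA-I/72 trypomastigotes were incubated with C2C12 cells for 48 h to form intracellular amastigotes. Test compound was then added (0.19–100 μM, 2-fold, 0.1% DMSO), with benznidazole and DMSO controls. Incubation ran 8, 12, 24 or 48 h at 37 °C, 5% CO2. Growth inhibition was read by DAPI high-content imaging. IC50 came from sigmoid fits of the normalised infection ratio. Time trend was tested by linear regression and ANOVA.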

[12] = system: amastigotes of T. cruzi CA-I/72 strain; assay: Trypanocidal activity against intracellular amastigotes in C2C12 cells; assay type: cell-based; details: Trypanosoma cruzi, C2C12, 72 h, read-out: IC50 ± SD, amastigotes
Procedure, shortened: as §3

[13] = Time-course cytotoxicity in infected C2C12 cells; assay type: cell-based, murine; details: mouse
Procedure, shortened: (§5)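 This uses the CA-I/72 time-course infection format: a 48 h pre-infection of C2C12 cells, then test compound at 0.19–100 μM for 8, 12, 24 or 48 h, with DAPI imaging. Host viability was the total host cell count divided by the mean count of 0.1% DMSO controls. CC50 came from sigmoid fits. SI = CC50/IC50 against amastigotes at the matching time.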

[14] = system: amastigotes of T. cruzi Brazil strain; assay: Trypanocidal activity against intracellular amastigotes in C2C12 cells; assay type: cell-based; details: Trypanosoma cruzi, C2C12, 72 h, read-out: IC50 ± SD, amastigotes
Procedure, shortened: as §3

[15] = system: C2C12 cells infected with intracellular amastigotes of T. cruzi (CA-I/72 strain); assay: Time-course cytotoxicity in infected C2C12 cells; assay type: cell-based, murine; details: infected C2C12 vs amastigotes CA-I/72, time-course
Procedure, shortened: as §5

[16] = system: female BALB/c mice; assay: Acute oral toxicity test in mice; assay type: in vivo; details: for DA/TA (dead animals/total animals) / Mortality / Signs of toxicity: 14 days
Procedure, shortened: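 Six-week-old female BALB/c mice (25–30 g), five per group. Single oral dose of 300 or 1,000 mg/kg test compound in Tween 80/ethanol/water (7:3:90), with a vehicle group. Clinical signs (ataxia, tremor, salivation, ptosis, seizures and others) watched continuously for 1 h, periodically over 24 h, then daily to day 14. Mortality recorded.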

[17] = C2C12 cells infected with T. cruzi Brazil strain
[18] = C2C12 cells infected with T. cruzi CA-I/72 strain
[19] = C2C12 cells infected with T. cruzi Sylvio X10/4 strain
[20] = C2C12 cells infected with T. cruzi Sylvio X10/7 strain
[21] = infected C2C12, Sylvio X10/4 strain
[22] = infected C2C12, Sylvio X10/7 strain
[23] = Trypanosoma cruzi, C2C12, 72 h, read-out: IC50 ± SD, amastigotes, Sylvio X10/7 strain, 72 h incubation
[24] = read-out: IC50 over the incubation times evaluated

Structure (SMILES)	CC50 at 72 h [2, 17] [µM]	CC50 at 72 h [2, 18] [µM]	CC50 at 72 h [2, 19] [µM]	CC50 at 72 h [2, 20] [µM]	IC50 [4] [µM]	SI (CC50/IC50) [5]	CC50 at 72 h [6] [µM]	IC50 [7, 23] [µM]	CC50 at 72 h [9] [µM]	IC50 [10] [µM]	IC50 ([11]; 8 h, read-out: IC50 ± SD) [µM]	IC50 ([11]; 12 h, read-out: IC50 ± SD) [µM]	IC50 ([11]; 24 h, read-out: IC50 ± SD) [µM]	IC50 ([11]; 48 h, read-out: IC50 ± SD) [µM]	IC50 [12] [µM]	CC50 at 8 h [13] [µM]	CC50 at 12 h [13] [µM]	CC50 at 24 h [13] [µM]	CC50 at 48 h [13] [µM]	IC50 [14] [µM]	further results
O=C(/C=C/c1ccc(Cl)cc1)/C=C/c1ccc(Cl)cc1 [DBA 5, (1E,4E)-1,5-bis-(4-chlorophenyl)penta-1,4-dien-3-one]	12.4 ± 2.29	15.5 ± 1.25	11.8 ± 7.74	4.06 ± 2.31	73.7 ± 2.08	1.13	38.1 ± 1.81	25.3 ± 1.34	38.3 ± 1.69	56.9 ± 1.86	> 100	> 100	> 100	> 100	33.6 ± 1.39	93.29 ± 0.42	10.6 ± 1.26	0.3 ± 0.02	0.2 ± 0.01	6.37 ± 0.03	MIC [1]: 100 µg/mL (≈ 330 µM); SI (CC50/IC50) ([3]; infected C2C12, CA-I/72 strain): 0.45; SI (CC50/IC50) [3, 21]: 0.20; SI (CC50/IC50) [3, 22]: 0.16; SI (CC50/IC50) [8]: 1.13; IC50 [11, 24]: > 100 µM
O=C(Cn1ccnc1[N+](=O)[O-])NCc1ccccc1 [BZ, benznidazole, reference compound]	> 10	> 10	> 10	> 10	1.16 ± 0.04	82.92	168 ± 2.98	1.19 ± 0.25	37.9 ± 1.54	4.12 ± 1.02	> 10	6.85 ± 1.56	5.97 ± 1.2	1.54 ± 0.36	2.02 ± 0.12	> 10	3.98 ± 0.31	3.48 ± 0.7	0.27 ± 0.07	1.28 ± 0.64	SI (CC50/IC50) [8]: 18.73; IC50 [11, 24]: 1.54 to 10 µM; SI (CC50/IC50) ([15]; 12 h): 0.58; SI (CC50/IC50) ([15]; 24 h): 0.58; SI (CC50/IC50) ([15]; 48 h): 0.17
COc1cc(/C=C/C(=O)CC(=O)/C=C/c2ccc(O)c(OC)c2)ccc1O [CUR, reference compound]	2.36 ± 1.24	6.71 ± 0.7	1.91 ± 0.02	3.37 ± 1.33	9.89 ± 0.51	–	32.5 ± 0.49	11.6 ± 4.93	18 ± 0.42	20 ± 2.61	> 100	> 100	51.6 ± 1.26	2.25 ± 0.65	2.71 ± 0.47	60.3 ± 1.54	9.95 ± 1.17	1.88 ± 0.17	0.47 ± 0.09	11.2 ± 1.05	Acute toxicity (general signs of toxicity or mortality) ([16]; oral doses 300 and 1,000 mg/kg, 14-day period): no toxic effects; DA/TA (dead animals/total animals) ([16]; single oral dose 300 mg/kg): 0/5; Mortality ([16]; single oral dose 300 mg/kg): 0%; Signs of toxicity ([16]; single oral dose 300 mg/kg): None; DA/TA (dead animals/total animals) ([16]; single oral dose 1,000 mg/kg): 0/5; Mortality ([16]; single oral dose 1,000 mg/kg): 0%; Signs of toxicity ([16]; single oral dose 1,000 mg/kg): None
COc1ccc(/C=C/C(=O)/C=C/c2ccc(OC)cc2)cc1 [DBA 2, (1E,4E)-1,5-bis(4-methoxyphenyl)penta-1,4-dien-3-one]	5.15 ± 0.13	4.3 ± 1.22	2.54 ± 1.86	0.9 ± 1.2	29.8 ± 2.12	1.79	31.4 ± 1.2	0.48 ± 0.02	35.5 ± 0.5	46.6 ± 0.48	> 100	> 100	> 100	> 100	17.5 ± 1.06	40.7 ± 1.07	3.03 ± 0.79	0.33 ± 0.41	0.02 ± 0.03	51.6 ± 4.9	MIC [1]: 100 µg/mL (≈ 340 µM); SI (CC50/IC50) ([3]; infected C2C12, Brazil strain): 0.10; SI (CC50/IC50) ([3]; infected C2C12, CA-I/72 strain): 0.24; SI (CC50/IC50) [3, 21]: 0.05; SI (CC50/IC50) [3, 22]: 1.87; SI (CC50/IC50) [8]: 2.03; IC50 [11, 24]: > 100 µM
COc1cc(OC)c(/C=C/C(=O)/C=C/c2c(OC)cc(OC)cc2OC)c(OC)c1 [DBA 4, (1E,4E)-1,5-bis-(2,4,6-trimethoxyphenyl)penta-1,4-dien-3-one]	0.09 ± 0.11	0.6 ± 0.16	0.11 ± 0.1	0.37 ± 0.14	> 100	≥ 10	50.1 ± 7.92	33.1	53.7 ± 1.26	> 100	> 100	> 100	> 100	34.5 ± 0.94	5.01 ± 1.14	> 100	60.4 ± 1.11	2.98 ± 0.24	0.66 ± 0.29	> 100	SI (CC50/IC50) ([3]; infected C2C12, CA-I/72 strain): 0.12; SI (CC50/IC50) [3, 22]: 0.01; SI (CC50/IC50) ([5]; listed as 4): 10.00; IC50 ([7]; read-out: IC50 ± SD, amastigotes, Sylvio X10/7 strain, 72 h incubation): 33.1 ± 2.05 µM; SI (CC50/IC50) [8]: > 10; SI (CC50/IC50) ([8]; listed as 4): 10.71; SI (CC50/IC50) ([15]; 48 h): 0.01
